Paper PMC7114209 (Antiviral Research, 2008)

Key:
EBV DNA in P3HR-1 cells = settings: ref Lin, 2003; cited from earlier work
[1] = Cell growth and viability assay; assay type: cell-based; settings: human, Raji cells, CC50, cytotoxic concentration that decreased cell viability to 50% of untreated cells, MTT, mean ± S.D. of three experiments
Method in brief: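 Raji cells (latently EBV-infected, non-producer) kept at 4–6 × 10^5 cells/ml in RPMI 1640 with 10% FCS, penicillin and streptomycin. Cells were seeded in 96-well plates and exposed to a range of test compound concentrations for 3 days. MTT was then added for 6 h at 37 °C and solubilised in 0.04 M HCl–isopropanol. Absorbance was read at 595 nm against 655 nm. CC50 is relative to the no-drug control.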

EBV DNA in Raji cells = settings: latently infected Raji cells, not superinfected; ref Lin, 2003; cited from earlier work

## CC1(C)[C@@H](O[C@H]2O[C@H](C(=O)O)[C@@H](O)[C@H](O)[C@H]2O[C@@H]2O[C@H](C(=O)O)[C@@H](O)[C@H](O)[C@H]2O)CC[C@]2(C)[C@H]3C(=O)C=C4[C@@H]5C[C@@](C)(C(=O)O)CC[C@]5(C)CC[C@@]4(C)[C@]3(C)CC[C@@H]12 [GL (18β-GL), Glycyrrhizic acid]
EBV DNA in P3HR-1 cells
  effect on EBV DNA: no effects
[1]
  CC50 at 3 days: 4.5 ± 0.16 mM
EBV DNA in Raji cells
  effect on EBV DNA: no effects
